≈ marks a conversion by molar mass, not a printed value.

The species entered for data set [1] is Oryctolagus cuniculus. Kind of data set: Cardiotoxicity in rabbit ventricular wedge assessed as cardiovascular issues upto 10 uM. The format is toxicity, Cardiac ventricle.
Data set [2] in a line: Plasma protein binding in CD rat by equilibrium dialysis technique. The format is ADME, cell-free. The settings on record: read-out: PPB. Summed up: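 Rapid equilibrium dialysis in CD rat, beagle dog or human plasma, with compound at a nominal 1 μg/mL; n = 3.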
Background: Equilibrium dialysis compares concentrations on both sides of a semipermeable membrane.

The target of data set [3] is C-C chemokine receptor type 5 (Homo sapiens, UniProt P51681). Kind of data set: Antagonist activity at CCR5 receptor (unknown origin) by [35S]GTPgammaS binding assay. In kind it is functional.
C-C chemokine receptor type 5, sequence (P51681 whole entry): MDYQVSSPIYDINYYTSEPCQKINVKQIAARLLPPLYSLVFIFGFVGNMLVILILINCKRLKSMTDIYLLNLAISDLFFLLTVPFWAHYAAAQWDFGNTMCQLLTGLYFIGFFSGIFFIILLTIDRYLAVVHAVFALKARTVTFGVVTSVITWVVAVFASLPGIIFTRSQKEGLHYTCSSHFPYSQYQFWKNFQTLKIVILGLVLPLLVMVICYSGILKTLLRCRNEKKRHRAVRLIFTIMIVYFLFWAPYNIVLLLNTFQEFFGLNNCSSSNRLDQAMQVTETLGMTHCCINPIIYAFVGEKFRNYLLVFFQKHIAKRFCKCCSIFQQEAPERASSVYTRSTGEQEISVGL
The species entered for data set [4] is Oryctolagus cuniculus. Kind of data set: Cardiotoxicity in rabbit assessed as effect on contractility. In kind it is toxicity.
The nature of data set [5]: Chemical stability of the compound in PBS using DMSO at pH 7.4 after 100 hrs by NMR analysis. To be noted: buffer, pH 7.4, 100 h. In kind it is physicochemical.
Data set [6] is described as follows: Volume of distribution at steady state in Beagle dog at 0.5 mg/kg, iv. In kind it is ADME, organism-based, Canis lupus familiaris. Details: dose 0.5 mg/kg, route intravenous. To be noted: beagle, in vivo, read-out: Vdss.
Data set [7] is described as follows: Oral bioavailability in CD rat at 30 mg/kg administered as suspension. The settings on record: in vivo. In kind it is ADME, organism-based.
A short description of data set [8]: Lipophilicity, log D of the compound by chromatographic analysis. The format is physicochemical. In a few lines:
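Chromatographic log D measured at pH 7.4.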

The test system of data set [9] is HepG2. In words: Cytotoxicity in human HepG2 cells assessed as effect on cell membrane. In kind it is cell-based.
Data set [10] in a line: in vivo. The settings on record: beagle, dog, iv, 0.5 mg/kg.
Data set [11] in a line: Equilibrium solubility of the compound in fasted-state simulated intestinal fluid at pH 6.5 after 24 hrs by HPLC analysis. In kind it is physicochemical. In a few lines: (§1)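 Solid compound was equilibrated 24 h in the stated medium: water, SGF pH 1.6, FeSSIF pH 6.5, FaSSIF pH 6.5 or saline. Dissolved compound was quantified by HPLC.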
Data set [12] deals with T1, C-X-C chemokine receptor type 1 (Homo sapiens, UniProt P25024).
T1 sequence (P25024 whole entry): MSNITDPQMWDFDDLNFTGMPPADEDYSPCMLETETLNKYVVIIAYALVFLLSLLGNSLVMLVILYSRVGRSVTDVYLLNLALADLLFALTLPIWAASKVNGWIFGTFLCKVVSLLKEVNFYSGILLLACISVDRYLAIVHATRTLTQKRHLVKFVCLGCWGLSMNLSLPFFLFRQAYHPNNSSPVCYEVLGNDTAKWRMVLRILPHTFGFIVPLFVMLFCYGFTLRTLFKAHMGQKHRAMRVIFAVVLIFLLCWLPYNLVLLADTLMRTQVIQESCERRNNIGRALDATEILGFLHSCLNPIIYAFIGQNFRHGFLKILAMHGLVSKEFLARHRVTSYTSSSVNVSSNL
Kind of data set: Antagonist activity at CXCR1 receptor (unknown origin) by [35S]GTPgammaS binding assay. The format is functional. For orientation: GTPγS resists hydrolysis and so accumulates on activated G proteins.

Data set [13] in a line: Equilibrium solubility of the compound in saline after 24 hrs by HPLC analysis. In kind it is physicochemical. Summed up:
as §1

In data set [14] the target is Acetylcholine receptor subunit alpha (Homo sapiens) (UniProt P02708). In words: Antagonist activity at nAChR alpha1 (unknown origin) by [35S]GTPgammaS binding assay. The format is functional.
Acetylcholine receptor subunit alpha (Homo sapiens), sequence (P02708 whole entry): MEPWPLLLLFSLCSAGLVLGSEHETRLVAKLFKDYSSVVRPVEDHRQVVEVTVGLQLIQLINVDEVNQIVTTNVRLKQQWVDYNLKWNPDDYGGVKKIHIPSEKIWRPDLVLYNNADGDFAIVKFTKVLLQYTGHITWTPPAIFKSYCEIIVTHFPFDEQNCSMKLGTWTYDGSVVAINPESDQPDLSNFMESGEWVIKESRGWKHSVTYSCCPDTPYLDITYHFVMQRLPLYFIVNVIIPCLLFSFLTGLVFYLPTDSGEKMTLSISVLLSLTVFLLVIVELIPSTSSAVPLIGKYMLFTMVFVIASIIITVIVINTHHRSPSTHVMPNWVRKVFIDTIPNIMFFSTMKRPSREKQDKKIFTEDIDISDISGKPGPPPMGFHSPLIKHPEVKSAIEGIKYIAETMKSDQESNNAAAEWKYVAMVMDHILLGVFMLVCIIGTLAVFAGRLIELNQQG
The nature of data set [15]: Equilibrium solubility of the compound in Britton-Robinson buffer at pH 7 after 24 hrs by HPLC analysis. In kind it is physicochemical. In a few lines:
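Solid compound was equilibrated 24 h in Britton–Robinson buffer at the stated pH. Dissolved compound was quantified by HPLC.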

Data set [16] has as its target T2, C-C chemokine receptor type 10 (Homo sapiens, UniProt P46092).
T2 sequence (P46092 whole entry): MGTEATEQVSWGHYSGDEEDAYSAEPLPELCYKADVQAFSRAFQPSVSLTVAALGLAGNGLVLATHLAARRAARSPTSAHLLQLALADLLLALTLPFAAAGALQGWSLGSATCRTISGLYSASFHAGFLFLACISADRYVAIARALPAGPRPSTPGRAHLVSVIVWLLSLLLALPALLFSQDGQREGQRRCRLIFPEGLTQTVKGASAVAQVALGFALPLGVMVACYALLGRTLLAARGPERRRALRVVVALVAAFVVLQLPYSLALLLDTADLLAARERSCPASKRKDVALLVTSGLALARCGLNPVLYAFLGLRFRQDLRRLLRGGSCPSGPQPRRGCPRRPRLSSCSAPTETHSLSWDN
Kind of data set: Antagonist activity at CCR10 receptor (unknown origin) by [35S]GTPgammaS binding assay. In kind it is functional.

Data set [17] concerns the target T3, C-X-C chemokine receptor type 2 (Homo sapiens, UniProt P25025).
T3 sequence (P25025 whole entry): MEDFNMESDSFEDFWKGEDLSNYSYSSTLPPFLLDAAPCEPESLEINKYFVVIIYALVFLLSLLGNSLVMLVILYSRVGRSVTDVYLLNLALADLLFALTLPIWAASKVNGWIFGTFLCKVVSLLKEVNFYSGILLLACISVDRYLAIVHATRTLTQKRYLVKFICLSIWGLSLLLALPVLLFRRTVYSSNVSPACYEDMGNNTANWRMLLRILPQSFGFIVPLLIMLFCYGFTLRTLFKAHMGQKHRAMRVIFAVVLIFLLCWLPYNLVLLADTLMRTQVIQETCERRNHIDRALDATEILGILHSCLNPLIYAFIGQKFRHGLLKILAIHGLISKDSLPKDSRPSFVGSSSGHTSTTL
Kind of data set: Antagonist activity at CXCR2 receptor (unknown origin) by [35S]GTPgammaS binding assay. The format is functional.

Data set [18] can be described thus: Oral bioavailability in CD rat at 1 mg/kg administered as suspension. In kind it is ADME, organism-based. The settings on record: in vivo. Summed up:
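Rats received an oral suspension of wet bead-milled material (particle size <1 μm), dosed at 1, 10 and 30 mg/kg.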

Data set [19] in a line: Chemical stability of the compound in PBS using MeOH at pH 7.4 by NMR analysis. In kind it is physicochemical. The settings on record: buffer.
Data set [20] concerns the target C-X-C chemokine receptor type 4 (Homo sapiens, UniProt P61073). In words: Antagonist activity at CXCR4 receptor (unknown origin) by [35S]GTPgammaS binding assay. In kind it is functional.
The nature of data set [21]: in vivo. The settings on record: CD, rat, iv, 1 mg/kg.
Data set [22] is described as follows: Stability of the compound in solid state at 40 to 50 degC 75 % relative humidity after 1 month by NMR analysis. To be noted: 730.5 h.
The species named for data set [23] is Oryctolagus cuniculus. In words: Cardiotoxicity in rabbit assessed as liability for torsadogenic arrhythmia. The format is toxicity.
The subject of data set [24] is Rattus norvegicus. Kind of data set: Toxicity in rat assessed as effect on body temperature at 30 to 300 mg/kg, po. Set-up: dose 30-300 mg/kg, route oral. To be noted: in vivo. The format is organism-based. Summed up:
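Conscious rats were given oral doses of 30, 100 and 300 mg/kg. Body temperature, cardiovascular and electrocardiographic parameters were monitored.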

C-X-C chemokine receptor type 4, sequence (P61073 whole entry): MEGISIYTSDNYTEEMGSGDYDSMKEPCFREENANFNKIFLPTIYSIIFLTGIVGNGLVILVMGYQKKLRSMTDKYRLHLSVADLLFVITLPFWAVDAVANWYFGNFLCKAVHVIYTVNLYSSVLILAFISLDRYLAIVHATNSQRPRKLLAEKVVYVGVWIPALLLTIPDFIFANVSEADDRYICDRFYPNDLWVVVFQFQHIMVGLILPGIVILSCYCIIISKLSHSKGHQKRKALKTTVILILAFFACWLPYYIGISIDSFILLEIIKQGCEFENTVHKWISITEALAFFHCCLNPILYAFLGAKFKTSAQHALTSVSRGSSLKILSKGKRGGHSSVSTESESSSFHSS

By IC50 is commonly meant the midpoint of a concentration-inhibition curve. Read a high IC50 as weaker potency. One may read the chromatographic logD as a lipophilicity value derived from retention on a column. Lower therefore signals lower lipophilicity. By clearance is commonly meant the volume of plasma or blood freed of the substance per unit of time. Read a high clearance as efficient removal. Usually thermodynamic solubility stands for solubility found after equilibrating the solid with the medium. One may read the half-life as how long it takes for the measured level to halve. A higher half-life goes with slow loss. For `COc1cccc2c1c(NS(=O)(=O)c1ccc(Cl)s1)nn2Cc1cccc(CNC(=O)C(C)(C)O)c1`, the Activity result in data set [1], in data set [4], in [9], in data set [23] and in data set [24] was “Non-toxic” in each case. The fraction unbound in [2] was not above 0.01. Also, the IC50 in data set [3] is 6.31 µM; in data set [12], more than 10 µM; in data set [16] it was more than 10 µM; in [17] it was more than 10 µM; in data set [20], more than 10 µM. Besides, the Stability result is reported as “Stable” in [5], “Unstable” in data set [19] and “Stable” in data set [22]. The Vd in [6] was 2.2 L/kg. The bioavailability in [7] was found to be 101%; in data set [18], 53%. Moreover, the chromatographic logD in data set [8] stood at 4.3. Moreover, the clearance in data set [10] was 9 mL/min/kg. The solubility (thermodynamic) at 24 h was 10 µg/mL (≈ 18.2 µM) in data set [11], 73 µg/mL (≈ 133 µM) in data set [13] and 10 µg/mL (≈ 18.2 µM) in data set [15]. The same compound came in with a pXC50 in [14] of 5.1. In addition, the half-life in data set [21] is 2.5 h.

The values above are taken from ChEMBL document CHEMBL2321840, “Synthesis and structure-activity relationships of indazole arylsulfonamides as allosteric CC-chemokine receptor 4 (CCR4) antagonists” (J Med Chem, 2013).
